The source of these data is the RNAGym collection of RNA variant scans (doi:10.1126/science.aae0568).

B1: tRNA (parent)
chain: GUUCCGUUGGCGUAAUGGUAACGCGUCUCCCUCCUAAGGAGAAGACUGCGGGUUCGAGUCCCGUACGGAACG

Fewer inactive variants are shown than the library holds. Bounds are passed on as bounds.

The variants in this data set derive from B1. Description: yeast fitness relative to wild type (ratio to wild type); higher = fitter; tRNA-Arg(CCU), competitive growth, 37 C, YPD. An outline of the steps:
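The tRNA-Arg(CCU) gene variants were made by chemical synthesis with a 3% per-site mutation rate at 69 sites and inserted at the native genomic locus of Saccharomyces cerevisiae. After pooling, the strains were competed in YPD at 37°C for 24 hours in six parallel replicates. Gene amplicons from the start population and each end population were read by 100-nucleotide paired-end sequencing, and Darwinian fitness relative to wild type was taken from genotype frequency changes. Genotypes needed ≥ 100 starting reads, and estimates < 0.5 were set to 0.5.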
As to GUUCCGUUGGCGUAAUGGUAACGCGUGUCCCUCCUAAGCAGAAGACUGCGGGUUCGAGUCCCGUACGGUACG [C27G G39C A69U], the yeast fitness was 0.566.

Consider GUUCCGUUGGCGUAAUGGUAACGCGUGUCCCUCCUAAGGAGAAGACUGCGGGUUCGAGUCACGUACGGAACG [C27G C61A], for which the yeast fitness was 0.582.

Consider GUUCCGUUGGCGUAAUGGUAACGCGUGUCCCUCCUAAGGAGAAGACUGCGGGUUCGAGUCGCGUACGGAACG [C27G C61G], for which the yeast fitness was 0.554.

For GUUCCGUUGGCGUAAUGGUAACGCGUGUCCCUCCUAAGGAGAAGACUACGGGUUCGAGUCCCGUACCGUACG [C27G G48A G67C A69U], the yeast fitness amounted to 0.525.

For the variant GUUCCGUUGGCGUAAUGGUAACGCGUGUCCCUCCUAAGGAGAAGACUACGGGUUCGAGUGCCGUACGGAACG [C27G G48A C60G], the yeast fitness turned out to be 0.751.

With GUUCCGUUGGCGUAAUGGUAACGCGUGUCCCUCCUAAGGAGAAGACUACGGGUUCGAGUUCCGUACGGAACG [C27G G48A C60U], the yeast fitness is at most 0.5.

As for GUUCCGUUGGCGUAAUGGUAACGCGUGUCCCUCCUAAGGAGAAGACUGCGGGUUCGAGUCCGGUACGGAACG [C27G C62G], the yeast fitness was determined as 0.695.

Turning to GUUCCGUUGGCGUAAUGGUAACGCGUGUCCCUCCUAAGGAGAAGACUGCGGGUUCGAGUCCAGUACGGAACG [C27G C62A], the yeast fitness was 0.516.

In the case of GUUCCGUUGGCGUAAUGGUAACGCGUGUCCCUCCUAAGAAGAAGACUGCGGGUUCGAGUCCCGUAUGCAACG [C27G G39A C66U G68C], the yeast fitness came to 0.575.

As for GUUCCGUUGGCGUAAUGGUAACGCGUGUCCCUCCUAAGGAGAAGACUGCGGGUUGGAGUCCCGUACGGAUCG [C27G C55G A70U], the yeast fitness worked out at 0.617.

On to GUUCCGUUGGCGUAAUGGUAACGCGUGUCCCUCCUAAGGAGAAGACUGCGGGUUUGAGUCCCGUACCGAACG [C27G C55U G67C], for which the yeast fitness is at most 0.5.

Consider GUUCCGUUGGCGUAAUGGUAACGCGUGUCCCUCCUAAGGAGAAGACUGUGGGUUCGAGUACCGUACGGAACG [C27G C49U C60A], for which the yeast fitness was at most 0.5.

As for GUUCCGUUGGCGUAAUGGUAACGCGUGUCCCUCCUAAGGAGAAGACUGCGGGUUCAAGUCCCGUGCGGAACG [C27G G56A A65G], the yeast fitness stood at 0.535.

Consider GUUCCGUUGGCGUAAUGGUAACGCGUGUCCCUCCUAAGGAGAAGACUGCGGAUUCGAGUGCCGUACGGUCCG [C27G G52A C60G A69U A70C], for which the yeast fitness amounted to 0.514.

Regarding GUUCCGUUGGCGUAAUGGUAACGCGUGUCCCUCCUAAGGAGAAGACUGUGGGUUCGAGUCCUGUUCGGAACG [C27G C49U C62U A65U], the yeast fitness is at most 0.5.

As to GUUCCGUUGGCGUAAUGGUAACGCGUGUCCCUCCUAAGAAGAAGAUUGCGGGUUCGAGUCCCGUACGGAGCG [C27G G39A C46U A70G], the yeast fitness is at most 0.5.

In the case of GUUCCGUUGGCGUAAUGGUAACGCGUGUCCCUCCUAAGGAGAAGACUGCGGGUUCGAGUCCCGUACCGAACG [C27G G67C], the yeast fitness was determined as 0.677.

Take GUUCCGUUGGCGUAAUGGUAACGCGUGUCCCUCCUAAGGAGAAGACUGCGGGUUCGAGUCCCGUACAGAACG [C27G G67A]: the yeast fitness is 0.637.

Take GUUCCGUUGGCGUAAUGGUAACGCGUGUCCCUCCUAAGCAGAAGACUGCGGAUUCGAGUCCCGUACGGAACG [C27G G39C G52A]: the yeast fitness was at most 0.5.

For the variant GUUCCGUUGGCGUAAUGGUAACGCGUGUCCCUCCUAAGGAGAAGACUGCGGGUUCGAGUCCCGUAUGGAACG [C27G C66U], the yeast fitness was 0.621.

Turning to GUUCCGUUGGCGUAAUGGUAACGCGUGUCCCUCCUAAGGAGAAGACUGCGGGUUCGAGUCCCGUAGGGAACG [C27G C66G], the yeast fitness was 0.579.

GUUCCGUUGGCGUAAUGGUAACGCGUGUCCCUCCUAAGGAGAAGACUGCGGGUUCGAGUCCCGUAAGGAACG [C27G C66A]: the yeast fitness was at most 0.5.

With GUUCCGUUGGCGUAAUGGUAACGCGUGUCCCUCCUAAGGAGAAGACUGUGGGUUCGAGUCCCGUUCGGAGCG [C27G C49U A65U A70G], the yeast fitness is at most 0.5.

On to GUUCCGUUGGCGUAAUGGUAACGCGUGUCCCUCCUAAGGAGAAGACUACGAGUUCGAGUCCCGUACGGAACG [C27G G48A G51A], for which the yeast fitness was determined as 0.527.

GUUCCGUUGGCGUAAUGGUAACGCGUGUCCCUCCUAAGGAGAAGACUGCGGGUUCGAGUCCCAUAGGGAACG [C27G G63A C66G]: the yeast fitness is at most 0.5.

For the variant GUUCCGUUGGCGUAAUGGUAACGCGUGUCCCUCCUAAGGAGAAGACUGCGGGUUGGAGUCCCGUACGGAACG [C27G C55G], the yeast fitness was at most 0.5.

In the case of GUUCCGUUGGCGUAAUGGUAACGCGUGUCCCUCCUAAGGAGAAGACUGCGGGUUUGAGUCCCGUACGGAACG [C27G C55U], the yeast fitness was at most 0.5.

For the variant GUUCCGUUGGCGUAAUGGUAACGCGUGUCCCUCCUAAGCAGAAGACUGCGGGUUCGAGUCCCGUACGGAACG [C27G G39C], the yeast fitness came out at 0.585.

GUUCCGUUGGCGUAAUGGUAACGCGUGUCCCUCCUAAGGAGAAGACUGCGAGUUCGAGUCCCCUACGGAACG [C27G G51A G63C]: the yeast fitness was at most 0.5.

For the variant GUUCCGUUGGCGUAAUGGUAACGCGUGUCCCUCCUAAGGAGAAGAUUGCGAGUUCGAGUCCCGUACGGAACG [C27G C46U G51A], the yeast fitness was 0.633.

With GUUCCGUUGGCGUAAUGGUAACGCGUGUCCCUCCUAAAGAGAAGACUGCGGGUUCGAGUCCCGUACGGAACG [C27G G38A], the yeast fitness worked out at 0.745.

Take GUUCCGUUGGCGUAAUGGUAACGCGUGUCCCUCCUAAGGAGAAGACUCCGGGUUCGUGUCCCGUACGGAACG [C27G G48C A57U]: the yeast fitness was at most 0.5.

Take GUUCCGUUGGCGUAAUGGUAACGCGUGUCCCUCCUAAGGAGAAGACUGCGGCUUCGAGUCCCGUACGGAACG [C27G G52C]: the yeast fitness was 0.549.

On to GUUCCGUUGGCGUAAUGGUAACGCGUGUCCCUCCUAAGGAGAAGAUUGCAGGUUCGAGUCCCGUACGGAACG [C27G C46U G50A], for which the yeast fitness was 0.599.

For the variant GUUCCGUUGGCGUAAUGGUAACGCGUGUCCCUCCUAAGGAGAAGACUGCGGGUUCGAGUCCCGUACGAAACG [C27G G68A], the yeast fitness amounted to 0.607.

For GUUCCGUUGGCGUAAUGGUAACGCGUGUCCCUCCUAAGGAGAAGACUCCGGCUUCGAGUCCGGUACGGAACG [C27G G48C G52C C62G], the yeast fitness was at most 0.5.

Turning to GUUCCGUUGGCGUAAUGGUAACGCGUGACCCUCCUAAGGAGAAGACUGCGGGUUCGAGUCCCGUACGGAACG [C27G U28A], the yeast fitness stood at 0.596.

As for GUUCCGUUGGCGUAAUGGUAACGCGUGUCCCUCCUAAGGAGAAGACUGCAGGUUGGAGUCCGGUACUGAACG [C27G G50A C55G C62G G67U], the yeast fitness was at most 0.5.
